Compound activity from PubChem BioAssay.
Rows were chosen to be rich in hits. Some 1.6% of all compounds tested hit in one or more screens of this group.
DNMT1 inh – inhibitors of human DNMT1 | DNMT1 molecular beacon, Hinp1I cleavage, fluorescence | inhibition (reported as % activation of signal), % at 10 µM | hit rate 0.83% among 360,000; in the data active = inhibition above about 50%
Scp1 inh – Scp-1 (human) phosphatase inhibition; Recombinant Scp1, phosphopeptide, malachite green phosphate absorbance; inhibition, % at 20 µM; hit rate 0.88% among 340,000; AID 493091;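 active = inhibition above about 50% at 20 µM, limit read from the data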;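 also: plate controls were DMSO wells with enzyme for no effect and wells lacking enzyme for full effect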
Target sequence (Q9GZU7 76-261 limits assumed): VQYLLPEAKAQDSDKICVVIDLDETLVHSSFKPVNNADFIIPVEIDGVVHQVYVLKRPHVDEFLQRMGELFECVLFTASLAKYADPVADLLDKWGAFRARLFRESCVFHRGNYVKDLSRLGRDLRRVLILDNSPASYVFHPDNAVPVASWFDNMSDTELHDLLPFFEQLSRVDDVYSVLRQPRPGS
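Test system – truncated SCP-1 phosphatase (76-261aa) · Reagent – Phosphorylated 17-residue peptide substrate · Incubation – 45 min room-temperature reaction, 5 min colour, 30 min stabiliser · Detection – colorimetric phosphate reagent with accelerator and stabiliser, absorbance at 630 nm · Measure – % inhibition at 20 µM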
LMPTP inh – blocks human LMPTP phosphatase; P24666; recombinant LMPTP-A, OMFP fluorogenic substrate, fluorescence intensity; inhibition, % at 20 µM; hit rate 0.22% among 360,000;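 active = compounds that cut the enzyme signal by at least half of the control window in the single-dose screen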;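 also: plate controls were DMSO wells with enzyme plus substrate for no effect and substrate without enzyme for full effect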
Target sequence (P24666 whole entry, looked up): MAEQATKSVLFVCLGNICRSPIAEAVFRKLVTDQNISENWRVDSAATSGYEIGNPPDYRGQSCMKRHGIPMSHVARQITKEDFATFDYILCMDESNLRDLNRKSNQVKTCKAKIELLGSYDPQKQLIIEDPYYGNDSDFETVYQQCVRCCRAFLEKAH
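Test system – LMPTP-A enzyme · Amount – LMPTP-A at 0.625 nM final in the reaction · Buffer or medium – Bis-Tris pH 6.0, DTT, detergent · Reagent – OMFP 400 µM · Doses – single 20 µM dose · Schedule – reaction 50 min, room temperature, dark · Detection – fluorescence intensity of OMFP turnover product · Evaluation – percent inhibition versus substrate-only and uninhibited controls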
F508del corr – correctors of CFTR F508del function in bronchial epithelial cells | CFBE cells, YFP halide quenching; stimulated with forskolin plus potentiator P3; % fluorescence drop versus neutral controls | activity (quench increase), % at 7.58 µM | hit rate 0.36% among 350,000 | AID 720511;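 active = mean added fluorescence quench of at least 8% versus neutral control, with both replicates also reaching 8%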;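 also: cells transiently co-express mutant CFTR-F508del with the halide-sensitive YFP; corrector assay measuring rescue of mutant channel to the surface after 24 h compound exposure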
SUMO1-SIM PPI – alters human SUMO1 binding to SIM partners; P63165; SUMO1 binding to a labelled peptide, TR-FRET, 1 h; inhibition, % at 20 µM; hit rate 0.33% among 360,000; in the data active = inhibition above about 37%
Target sequence (P63165 whole entry, looked up): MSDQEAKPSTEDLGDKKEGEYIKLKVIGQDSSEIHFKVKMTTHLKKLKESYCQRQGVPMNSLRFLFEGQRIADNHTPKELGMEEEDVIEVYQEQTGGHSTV
STEP block – STEP (human) phosphatase inhibition; recombinant STEP, OMFP fluorogenic substrate, fluorescence; inhibition, % at 20 µM; hit rate 0.25% among 360,000; P54829;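 active = inhibition at 20 µM, scaled per plate between control wells, above about 37%, limit read from the data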;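 also: 0% = DMSO with enzyme and substrate and 100% = substrate only without enzyme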
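medium = Bis-Tris buffer pH 6.0, 2.5 mM DTT, 0.005% Tween 20 | test system = STEP (striatal-enriched tyrosine phosphatase) enzyme, cell-free | measure = normalized % inhibition | compound dosing = 20 µM, 1% DMSO | also added = 25 µM OMFP | schedule = reaction 20 min, ambient temperature | measured by = fluorescence read at 480 nm ex / 540 nm em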
Beacon interf DR – counter-screen for DNMT1 inhibitors: spectral interference, dose response | molecular beacon fluorescence | 200 tested, under 10 active | shares compounds with DNMT1 inh | IC50, µM; call rule not given here
DNMT1 inh conf – confirmation of human DNMT1 inhibitors; inhibition, % at 10 µM; DNMT1 molecular beacon HinP1I cleavage, fluorescence; shares compounds with DNMT1 inh; hit rate 8% among 2,300;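 active = average inhibition of at least 30% in the single-concentration confirmation test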
DNMT1 interf – beacon fluorescence artifact counter-screen. shares compounds with DNMT1 inh. DNMT1 molecular beacon spectral interference counterscreen, fluorescence 485/520. activation (fluorescence interference), % at 10 µM. hit rate 1% among 2,300;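 active = activation of at least 30% at 10 µM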;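 also: DNMT1 catalytic domain with a HinP1I cleavage step and a FAM/dabcyl DNA beacon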
Active calls of the source: *; · = not tested or not shown; ! = a repeat was not active.

SMILES	DNMT1 inh	Scp1 inh	LMPTP inh	F508del corr	SUMO1-SIM PPI	STEP block	DNMT1 inh conf	DNMT1 interf	others
Cc1cc(C(=O)Nc2cc(C)on2)on1	80.8*	-1.2	-0.3	-4.8	7.8	-3.6	5.9	0.8
O=C(C[C@H]1C[C@H]2c3cc(NC(=O)CC4CC4)ccc3O[C@H]2[C@@H](CO)O1)NCc1cc(F)ccc1F	·	·	·	0.5	·	·	·	·
Cn1c(SCC(=O)c2cc(Cl)c(Cl)s2)nnc1-c1ccco1	51.9*	9.7	30.5	-0.8	15.4	31.4	7.9	4.6
O=C1OC(c2cccs2)=N/C1=C/c1ccc(-c2cccc(C(=O)O)c2)o1	85.1*	65.0*	0.5	-5.3	30.2	15.7	13.3	-1.3
Cc1nnc(NC(=O)CSc2ccc(-c3ccco3)nn2)s1	52.6*	17.4	9.0	1.4	23.7	11.6	0.1	1.7
Cc1ccccc1NC(=O)CN1CCN(Cc2ccccc2)CC1	78.7*	-3.9	-1.4	-3.3	5.9	-3.8	1.3	5.4
CCCCOC(=O)c1ccc(NC(=S)N2CCN(c3ncc4c(=O)c(C(=O)O)cn(CC)c4n3)CC2)cc1	-7.3	-5.2	40.3	0.2	6.4	7.9	·	·
Cc1nc(S/C(=C\c2ccc(OCc3ccccc3Cl)cc2)C(=O)O)n[nH]1	-5.4	11.4	-1.6	·	5.4	2.3	·	·
c1ccc2c(c1)c1c(c3ccccc32)CN2CCCC2C1 (stereo not drawn)	54.1*	22.0	12.9	-2.1	-16.9	-4.4	28.9	0.0	Beacon interf DR=>99
Cc1ccc(NC(=O)CSc2ncccc2C(=O)Oc2cccc([N+](=O)[O-])c2)cc1Cl	53.0*	40.8	43.7	·	6.4	24.0	4.2	-0.8
Cc1cc(C)c2nc(N3C(=O)C(O)=C(C(=O)c4ccco4)C3c3ccco3)sc2c1 (stereo not drawn)	57.8*	51.6*	22.6	3.7	16.6	24.2	14.8	-0.7
O=C(CSc1nc2ccccc2c2nc3ccccc3n12)NCc1ccco1	71.3*	25.1	5.8	·	6.1	2.2	14.8	0.6
CC(C)n1cc(/C=N/Nc2ccc(Cl)c(C(=O)O)c2)c2ccccc21	82.3*	·	54.5*	·	113.6*	91.1*	14.2	2.9
COc1ccc(C=NNc2ccc([N+](=O)[O-])cc2S(=O)(=O)Nc2ccccc2C(=O)O)cc1OC	-22.0	-3.9	2.0	-0.5	3.1	-2.9	·	·
O=C1NC(=S)N/C1=C/c1ccc(Oc2ccc(C(F)(F)F)cc2[N+](=O)[O-])c(Cl)c1	50.8*	8.0	-0.7	-2.0	-0.9	-2.3	1.1	3.2
Cc1cccc(N2CCN(C(=O)c3cc4c(=O)n(C)c5ccccc5c4n3C)CC2)c1C	-5.7	-11.7	5.0	4.8	9.5	2.5	·	·
COc1ccc(CCNC(=O)C2CCCN(S(=O)(=O)c3ccccc3)C2)cc1 (stereo not drawn)	82.5*	-1.8	-0.5	0.1	-2.2	0.5	1.6	2.1
O=C1C(=O)c2c(ccc3ccccc23)-c2ccccc21	108.1*	101.4*	43.2	0.0	60.9*	15.9	28.2	-9.8	Beacon interf DR=>99
COc1ccc(CC(=O)OCC(=O)Nc2ccc3[nH]c(=O)[nH]c3c2)cc1	1.4	-3.9	-1.5	-0.7	14.6	2.4	·	·
C[c-]1[c-](C)[c-](C)[c-](C)[c-]1C.[Fe].c1cc2nccc(N3CCCC3)[c-]2c1 (stereo not drawn)	102.0*!	68.5*!	71.0*	-0.2	119.8*	76.6*	4.2	4.1
O=C(O)CCCCCNC(=O)/C=C/c1ccco1	3.8	14.7	1.2	-0.5	-4.6	0.1	·	·
CC(C)N=C(N)N=C(N)Nc1ccc(Cl)cc1	7.4	-14.5	-1.4	-1.6	-4.9	-0.2	·	·
CCCN(C)C[C@H]1OCCCC[C@H](C)Oc2ccc(NC(=O)CCC(F)(F)F)cc2C(=O)N([C@@H](C)CO)C[C@H]1C	·	·	·	-2.2	·	·	·	·
O=C(c1ccccn1)N1CC(=O)N2[C@H](CO)[C@@H](c3ccc(C#Cc4ccccc4)cc3)[C@@H]2C1	·	·	·	1.7	·	·	·	·
Oc1ccc(-c2cn3ccccc3n2)cc1	152.9*	0.2	-1.1	0.1	-2.4	1.1	4.7	1.9
SMILES	DNMT1 inh	Scp1 inh	LMPTP inh	F508del corr	SUMO1-SIM PPI	STEP block	DNMT1 inh conf	DNMT1 interf	others
CC(C)NC(=O)N(C)C[C@H]1Oc2c(NC(=O)C3CC3)cccc2C(=O)N([C@H](C)CO)C[C@H]1C	·	·	·	-1.6	·	·	·	·
O=C(CSc1nnnn1-c1ccccc1)Nc1nsc(-c2ccccc2)n1	-0.9	0.8	-0.1	·	1.0	0.1	·	·
O=C(Nc1ccccc1)Nc1nnc(/C=C/c2ccccc2Cl)s1	89.4*	-12.2	0.5	·	0.4	1.5	1.0	1.1
CCN1C(=O)[C@H]2[C@@H](c3ccc(-c4cccc(Cl)c4)c(OC)c3)N[C@@](Cc3ccccc3)(C(=O)OC)[C@H]2C1=O	111.7*	-5.8	4.4	-0.5	-10.2	0.9	0.5	6.3
CN(C)CC(=O)N1CC2(C1)[C@@H](c1ccccc1)[C@@H](CO)N2Cc1cc(F)ccc1F	·	·	·	3.4	·	·	·	·
O=C(c1cccnc1)N1CC2(C1)[C@H](c1ccccc1)[C@H](CO)N2Cc1ccncc1	·	·	·	1.1	·	·	·	·
Cc1ccc(NC(=O)CN2C(=O)S/C(=C/c3ccc(-c4cc(C(=O)O)ccc4C)o3)C2=O)cc1C	111.0*	72.5*	23.5	·	25.9	9.7	117.6*	-0.3	Beacon interf DR=>99
C=CCSC1=N/C(=C\C=C\c2ccco2)C(=O)S1	97.3*	53.4*	36.4	·	20.9	4.2	2.6	-2.5
Cn1nc([N+](=O)[O-])c2c(-c3nc4ccccc4s3)c(N)n(C3CCCCC3)c2c1=O	62.5*	5.7	3.0	·	-7.6	10.5	1.2	5.2
CC1(C)CC(N=c2cc(-c3ccccc3)oc3ccc(Cl)cc23)CC(C)(C)N1	75.1*	3.2	-0.1	-2.2	-14.8	-1.5	32.9*	-6.3	Beacon interf DR=>99
C[C@@H]1CCCCO[C@@H](CN(C)Cc2ccncc2)[C@H](C)CN([C@H](C)CO)C(=O)c2cc(NS(C)(=O)=O)ccc2O1	·	·	·	-1.8	·	·	·	·
Cc1cccc(C)c1N1C(=O)[C@@H]2C(c3ccccc3Cl)=NO[C@@H]2C1=O	-0.9	-6.2	0.9	3.4	4.7	0.6	·	·
CCCCOc1cccc(C(=O)O)c1	0.5	-7.6	-1.9	·	-5.5	-2.9	·	·
